Sampled rows, rich in hits. Any-hit rate of the full collection: about 2%.
Xi reactivation: activators of inactive X chromosome reactivation, primary screen, imaging, XiGFP fibroblasts, GFP high-content imaging, set 2 | XiGFP mouse fibroblasts, % GFP-positive cells imaging, 3 d; cells co-treated with 5-aza-dC sensitizer; scaled so ellipticine positive control = 100% | activation, % at 7.58 µM | hit rate 0.055% among 360,000 | AID 743238, 2013;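 active = mean normalized replicate activation at least 10% and every replicate at or above 10%; inconclusive = only one of the two criteria met; inactive = mean below 10% and not all replicates reach 10%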;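 also: 0% = median of on-plate neutral control wells and 100% = ellipticine 6 µM median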
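System: SV40-immortalized XiGFP fibroblast cells, line 68-5-11 / Incubation: 3-day compound exposure, then 15 min fixation at room temperature / Compound: single concentration per compound, delivered by pin transfer / Buffer or medium: DMEM plus 5-aza-dC sensitizer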
DENV2 CPE: inhibitors of DENV2 cytopathic effect, primary screen, cell-based, plate reader, single concentration; CPE inhibition, % at 9.99 µM; hit rate 1.7% among 350,000; DENV2-infected cells, cytopathic effect rescue; AID 651640, 2012; in the data active = CPE inhibition above about 20%, passing the limit was not always enough; inconclusive = no clear call, values can overlap the other calls; tested in BHK-21 cells;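 also: 0% = median of neutral control wells and 100% = median of positive control wells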
E-sel inducer: E-selectin induction in HUVECs, primary screen, imaging, HUVEC, immunofluorescence imaging, single point; P16581; normalized: neutral wells 0, TNF-alpha wells 100; activation, % at 7.58 µM; hit rate 0.37% among 260,000; AID 686992, 2013;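 active = mean E-selectin-positive cell signal at least 10% of the positive control, reached in at least 60% of replicates, without over 20% cell loss; inconclusive = no rule given, readout overlaps actives, possibly toxicity-flagged; inactive = the rest, including those meeting only one limit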
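material = human umbilical vein endothelial cells (HUVEC), E-selectin induction | quantity = 3,000 cells/well | medium = EGM-2 growth medium on 0.1% gelatin-coated wells | technique = immunofluorescence imaging | read-out basis = % PE-positive cells | control set = TNF-alpha positive control, DMSO neutral control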
S100A4 inh HTS: inhibitors of S100A4-myosin IIA peptide binding, primary screen, biochemical, fluorescence polarization, TAMRA-MyoIIA peptide. inhibition, % at 10.7 µM. hit rate 0.14% among 360,000. Protein S100-A4 (Homo sapiens), P26447;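 active = mean inhibition of at least 70% across replicates, with every replicate also reaching that level; inconclusive = mean inhibition reaches 70% but some replicates fall short; inactive = mean inhibition below 70%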
Target sequence (P26447 whole entry, looked up): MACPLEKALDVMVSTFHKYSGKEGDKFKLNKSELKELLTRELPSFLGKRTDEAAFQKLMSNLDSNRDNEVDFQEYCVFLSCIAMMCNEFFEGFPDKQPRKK
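Compound dosing: one dose per compound; test system: human S100A4 monomer with TAMRA-labelled myosin IIA peptide; probe or stimulus: TAMRA-labelled myosin IIA heavy-chain peptide probe, 5 nM; medium: HEPES buffer with Ca2+, pH 7.2; schedule: 5 min incubation before reading; benchmarks: neutral control DMSO, positive control TFP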
* = called active by the depositor; u = inconclusive; x = not tested or not shown; + = active, no number.

SMILES | Xi reactivation | DENV2 CPE | E-sel inducer | S100A4 inh HTS
C[C@H](CO)N1C[C@H](C)[C@H](CN(C)Cc2ccccc2C(F)(F)F)OCc2cnnn2CCCC1=O | 0 | -9 | 0 | 13
Cc1cccc(C)c1NC(=O)CN(C)C(=O)COc1cccc2c1OC(C)(C)C2 | 0 | 0 | 1 | 3
CCOC(=O)c1c(SC)n(-c2ccccc2)c(=S)n(-c2ccccc2)c1=O | 0 | u | 1 | -4
O=C(/C=C/c1ccccc1)NCc1cccnc1 | 0 | x | x | -3
CCOc1ccc(C2=CC(=O)C[C@H](c3ccc(OC)cc3)C2)cc1 | 0 | 26* | 0 | -23
C[C@@H]1CCCCO[C@@H](CN(C)S(=O)(=O)c2cn(C)cn2)[C@@H](C)CN([C@H](C)CO)C(=O)c2cc(NS(=O)(=O)c3ccc(Cl)cc3)ccc2O1 | 0 | 37* | 0 | 103*
COc1cccc(S(=O)(=O)N2CC[C@H]3[C@H](CO)Nc4ccc(C#Cc5ccccc5)cc4[C@H]32)c1 | 0 | 31* | 1 | -1
O=C(NCc1ccc(F)cc1)[C@H]1[C@H](CO)[C@H]2Cn3c(cccc3=O)[C@@H]1N2C(=O)c1cnccn1 | 0 | -5 | 0 | 0
Cc1cc(NC(=O)c2cnccn2)no1 | x | -9 | x | 11
OC1(c2ccc(Cl)cc2)CCN(Cc2c[nH]c3ccccc23)CC1 | 0 | 56* | 0 | 0
Cc1ccc(N=C2NC(=O)/C(=C/c3cccnc3)S2)c(C)c1 | 0 | 6 | 4 | 1
COc1ccc(C2=Nc3ccccc3N(C(=O)c3ccncc3)C2C(=O)NC(C)C)cc1 (stereo not drawn) | 0 | 59* | 3 | -3
O=C(Cc1cccc(C(F)(F)F)c1)Nc1ccc(S(=O)(=O)N2CCCC2)cc1 | 1 | 79* | 1 | -6
Cc1ccc(C)c(NC(=O)c2cnc3n(c2=O)CCS3)c1 | 0 | 6 | x | -2
NC(=O)CN(Cc1ccccc1)S(=O)(=O)c1ccc2c(c1)OCCO2 | 0 | -6 | 13 | -5
C[C@@H]1CN([C@H](C)CO)C(=O)Cc2cc(NC(=O)Cc3cn(C)c4ccccc34)ccc2O[C@@H]1CN(C)C(=O)Nc1cccc2ccccc12 | -1 | 45* | 0 | 69
C=CCn1c(SCC(=O)Nc2nc3ccccc3s2)nc(O)c(CC)c1=O | 6 | 17 | 33* | -1
CC(C)(C)CNC(=O)c1ccc2c(c1)S(=O)(=O)c1cc(Cl)ccc1C2=O | 0 | 6 | 0 | 3
O=C(NCC1CCCO1)c1ccc2c(c1)N(Cc1ccc(Cl)cc1)CCS2 (stereo not drawn) | 0 | -5 | 0 | 1
OC[C@@H]1[C@@H](c2ccc(-c3ccc(F)cc3)cc2)[C@@H]2CN(Cc3ccccn3)CCCCN12 | 0 | 63* | 0 | -13
CCOC(=O)c1cncc(C#CCOC(=O)Nc2ccc(OC(F)(F)F)cc2)c1 | 0 | -1 | x | 4
C[C@@H]1CN([C@H](C)CO)C(=O)c2c(c3ccccc3n2C)-c2ccccc2CO[C@@H]1CN(C)C(=O)c1cc(Cl)cc(Cl)c1 | 0 | 60* | 2 | 3
CNC[C@H]1OCCCC[C@@H](C)Oc2ccc(NS(=O)(=O)c3ccc(C)cc3)cc2C(=O)N([C@H](C)CO)C[C@@H]1C | 0 | 30* | 0 | -6
CCS(=O)(=O)N1CCCCN2[C@H](C1)[C@H](c1ccc(-c3ccc(C#N)cc3)cc1)[C@@H]2CO | 0 | 2 | -1 | 5
Cc1cc(NC(=O)Cn2c(=O)oc3ccc(Cl)cc32)no1 | 0 | 45* | 0 | -6
SMILES | Xi reactivation | DENV2 CPE | E-sel inducer | S100A4 inh HTS
C[C@H](CO)N1C[C@H](C)[C@H](CN(C)C(=O)CN(C)C)Oc2ncc(C#Cc3ccccc3)cc2C1=O | -1 | 51* | 2 | 27
C/C=C/c1ccc([C@H]2[C@@H](CO)N(CC3CCOCC3)C23CN(S(=O)(=O)CC)C3)cc1 | 0 | 27* | 0 | 18
C[C@@H]1CN([C@H](C)CO)C(=O)c2cccc(NC(=O)Nc3ccccc3)c2O[C@@H]1CN(C)S(=O)(=O)c1ccccc1 | 0 | -5 | 255* | -3
CN(Cc1ccccc1)N=Nc1ccccc1 | 0 | 7 | x | -3
CC1CC(C)CN(C(=O)C(C)N2CCN(S(=O)(=O)c3ccccc3F)CC2)C1 (stereo not drawn) | u | 7 | x | 3
Brc1ccc2c(c1)C(c1cccnc1)=NNC(c1cccs1)=N2 | 0 | x | x | x
O=C(O)COc1ccccc1/C=N/Nc1ccc(S(=O)(=O)N2CCOCC2)cc1[N+](=O)[O-] | 0 | -1 | 0 | -4
CS(=O)(=O)N[C@@H]1C[C@@H]2O[C@@H](CO)CC[C@@H]2O[C@@H]1CCc1ccc(-c2ccccc2F)cc1 | x | 21* | x | -2
NC(=O)CC(NC(=O)Cc1ccc(Cl)cc1)c1ccc(NCc2ccccc2)c([N+](=O)[O-])c1 (stereo not drawn) | 0 | 28* | 0 | 1
CS(=O)(=O)N(CCc1ccccc1)CC(=O)NCc1ccncc1 | x | x | x | -2
C[C@@H]1CN([C@@H](C)CO)S(=O)(=O)c2ccc(C#Cc3ccccc3)cc2O[C@@H]1CN(C)CC1CC1 | 0 | 12 | 131* | -5
CCN(CC)c1ccc2cc(-c3nc(-c4ccc(OC)cc4)cs3)c(=O)oc2c1 | 115* | -6 | 1 | -10
C[C@H]1CN([C@@H](C)CO)S(=O)(=O)c2ccc(C#CC3CCCC3)cc2O[C@@H]1CN(C)C | 0 | -6 | 0 | 8
COc1ccc2c3c([nH]c2c1)[C@@H](CO)N(Cc1nccs1)CC31CN(Cc2cccnc2)C1 | 0 | -6 | 0 | 13
CN(C)CCCNc1cc(O)c2ncccc2c1 | 0 | 57* | 0 | 26
O=C(Nc1ccccc1F)N1C[C@H]2[C@@H](c3ccccc31)[C@@H](CO)N2C(=O)C1CCCCC1 | 0 | 61* | 0 | 9
CCCC(=O)Nc1ccc2c(c1)C(=O)N(C)C[C@H](OC)[C@@H](C)CN(Cc1ccccc1)[C@H](C)CO2 | 0 | 5 | 0 | 0
COc1ccc2c3c([nH]c2c1)[C@@H](CO)N(C(=O)C1CC1)CC31CCN(Cc2cccc(F)c2)CC1 | 0 | -12 | 0 | 3
CCN(CC)CCN(Cc1cc2cc3c(cc2[nH]c1=O)OCO3)C(=S)NCCCOC | 0 | 3 | x | -2
COc1ccc(S(=O)(=O)N(C)C[C@@H]2Oc3ccc(NC(=O)NC(C)C)cc3CC(=O)N([C@@H](C)CO)C[C@@H]2C)cc1 | 0 | 1 | 0 | 11
COC(=O)[C@@H]1[C@@H](CO)[C@@H]2Cn3c(cccc3=O)[C@@H]2N1CC1CCOCC1 | 0 | 5 | 0 | 88*
CC(NC(=O)C(Cc1ccccc1)n1cccc1)c1ccccc1 (stereo not drawn) | 0 | 3 | 1 | -3

Assay outcomes (PubChem)
